# Bioassay records deposited in PubChem BioAssay by Johns Hopkins Ion Channel Center.
# Hits are enriched below; roughly 3.7% of the tested compounds scored in any of these assays.
# Kir21 inh: Kir2.1 (mouse) channel inhibition | B-score at 10 µM | HEK293-Kir2.1, FluxOR thallium flux fluorescence; active compounds read low | AID 1672 | hit rate 0.85% among 310,000 | P35561;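 active means fluorescence ratio B-score at or below minus 3 SD of library scores, with starting-brightness B-score within 2 SD, cut at about -4.2 in these data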;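 further: channel flux triggered by added potassium and thallium sulfate stimulus; B-score of peak minus minimum fluorescence over baseline after thallium stimulus; more negative B-score means stronger Kir2.1 block with less thallium influx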
# Target sequence (P35561 whole entry, looked up): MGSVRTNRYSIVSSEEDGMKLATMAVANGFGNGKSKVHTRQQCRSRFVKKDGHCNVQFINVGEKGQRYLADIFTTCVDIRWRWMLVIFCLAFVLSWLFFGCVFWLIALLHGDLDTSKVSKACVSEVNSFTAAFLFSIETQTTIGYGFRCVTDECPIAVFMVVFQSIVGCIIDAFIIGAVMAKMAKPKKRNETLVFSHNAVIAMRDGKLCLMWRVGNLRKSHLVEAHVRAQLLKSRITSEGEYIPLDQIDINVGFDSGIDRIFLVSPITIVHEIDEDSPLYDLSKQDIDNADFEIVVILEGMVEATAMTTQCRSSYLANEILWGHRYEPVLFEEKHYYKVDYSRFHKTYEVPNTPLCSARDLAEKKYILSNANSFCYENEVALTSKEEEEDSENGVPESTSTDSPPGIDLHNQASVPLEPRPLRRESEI
# KCNK3 block: human KCNK3 channel inhibition, primary screen | hit rate 0.84% among 340,000 | B-score at 10 µM | O14649 | CHO-KCNK3 thallium flux, FluxOR fluorescence; active compounds read low;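 active means B-score under library mean minus 4 SD, starting fluorescence ratio at most library mean plus 5 SD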;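 further: more negative B-score means stronger inhibition of thallium flux through KCNK3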
# KCNQ1 block: human KCNQ1 channel inhibition; CHO-K1 KCNQ1, FluxOR thallium flux fluorescence; active compounds read high; B-score at 10 µM; hit rate 1.3% among 310,000;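 active means compounds whose thallium flux B-score, printed positive for inhibition, exceeds three library SD while starting fluorescence stays within three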;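 further: channel opened by potassium depolarization with thallium stimulus after 20 min compound exposure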
# KCNQ1 pot: potentiates or activates the human KCNQ1 potassium channel; P51787; CHO-K1 KCNQ1, thallium flux FluxOR fluorescence; active compounds read high; B-score at 10 µM; hit rate 0.35% among 310,000; AID 2648;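 active means fluorescence ratio B-score, a plate-corrected score, at least three library SD, with initial intensity B-score within 5 SD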
#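 System: CHO-K1 cells stably expressing KCNQ1 / Medium: assay buffer for compound exposure, DMSO matched across wells / Reagent: thallium- and potassium-containing depolarizing buffer / Compound: one concentration, matched DMSO / Incubation: 20 min compound pretreatment at room temperature / Measured by: kinetic FluxOR fluorescence, 10 s baseline plus 110 s post-stimulus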
# hERG protect: shields human hERG channel from block by proarrhythmic agents | Q12809 | CHO-hERG, FluxOR thallium flux, dofetilide IC70 present | activation (rescue from dofetilide block), less the hit threshold, % at 10 µM | hit rate 0.51% among 310,000;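 active means activation above the mean of controls blocked by dofetilide plus 5 SD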;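 further: thallium influx through hERG after potassium depolarization seen as dye fluorescence rise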
# KCNK9 block: inhibitors of human KCNK9 two-pore domain potassium channel. Q9NPC2. HEK293 KCNK9, FluxOR thallium flux fluorescence; active compounds read low. B-score at 10 µM. hit rate 1.2% among 310,000. AID 488922;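 active means ratio B-score over 3 SD below the library mean, with starting fluorescence within 5 SD of its mean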;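 further: negative B-score means less thallium flux so channel inhibition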
# KCNK9 inh conf: confirmation of human KCNK9 potassium channel inhibitors | shares compounds with KCNK9 block | HEK293 KCNK9 cells, FluxOR thallium flux fluorescence | inhibition, % at 10 µM | hit rate 43% among 4,900 | AID 492992;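 active means thallium signal inhibited by more than 5 SD of the compound-free buffer control wells, on both duplicate plates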;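 further: 0% = assay buffer control wells without compound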
# Kir21 sel: mouse Kir2.1 off-target activity of KCNK9 modulators. shares compounds with KCNK9 block. Kir2.1 cells, FluxOR thallium flux fluorescence. inhibition, % at 10 µM. hit rate 4% among 4,900;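 active means thallium signal drop more than 5 SD beyond the mean of the no-compound control wells, seen in both duplicate plates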;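 further: signal is fluorescence rise after thallium addition divided by baseline fluorescence; plate controls were assay buffer only for no effect and full block by chlorpromazine control for full effect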
# KCNK9 uninduced: second counter-screen for KCNK9 modulators: effect in non-induced cells; non-induced KCNK9-HEK293, FluxOR thallium flux; shares compounds with KCNK9 block; hit rate 40% among 4,900; AID 492997; inhibition, % at 10 µM;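 active means thallium signal drop beyond 5 SD of the untreated control mean, on both duplicate plates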;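 further: plate controls were buffer only IC0 wells for no effect and SID17386958 at its maximal inhibitory level for full effect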
# KCNK3 inh conf: human KCNK3 channel inhibition, confirmation assay; shares compounds with KCNK3 block; CHO-KCNK3 thallium flux, FluxOR fluorescence; 0% buffer, 100% carvedilol maximal block; ratio percent of control, % at 10 µM; hit rate 99% among 2,400; AID 651638;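 active means ratio percent of control, averaged over triplicates, above buffer control mean plus 5 SD, cut at about 64% in these data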;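 further: ratio is the fluorescence rise from min to max over baseline after thallium stimulus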
# KCNK3 uninduced: activity in cells without induced KCNK3 expression; shares compounds with KCNK3 block; thallium flux ratio (lower = more inhibition) at 10 µM; hit rate 40% among 2,400; AID 651747; non-induced KCNK3 parental cells, FluxOR thallium flux; active compounds read low;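 active means thallium flux ratio, averaged over three wells, more than 5 SD below the buffer control mean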;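 further: host cells are CHO cells without KCNK3 induction; ratio is peak minus trough fluorescence over baseline then normalized to buffer controls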
# * marks the source's active call; other numbers are inactive results; i = inactive; . = not tested or not shown.
SMILES,Kir21 inh,KCNK3 block,KCNQ1 block,KCNQ1 pot,hERG protect,KCNK9 block,KCNK9 inh conf,Kir21 sel,KCNK9 uninduced,KCNK3 inh conf,KCNK3 uninduced
Cc1cc(=O)oc2cc3c(cc12)CCCN3,0.12,i,i,i,-3,i,.,.,.,.,.
CCCCC/C(=N\O)c1c[nH]c2ccccc12,-0.6,i,i,i,-6,-13*,56%*,i,25%*,.,.
NC(N)=N/N=C/c1cn(-c2ccccc2)nc1-c1cccs1,-9.3*,-12*,9*,i,-30,-9.2*,54%*,50%*,i,101*,i
O=C(c1ccc(Cl)cc1)C1CCCN(Cc2ccc3nonc3c2)C1 (centres undefined),-2,-9.2*,i,i,-13,-8.1*,58%*,i,i,95*,i
Cc1c(C(=O)c2cccc3ccccc23)c2cccc3c2n1[C@H](CN1CCOCC1)CO3,0.93,-11*,i,i,-3,i,.,.,.,80*,0.16*
Oc1ccccc1/C=N/NP(=S)(c1ccccc1)c1ccccc1,3,-15*,12*,i,-14,-13*,42%*,i,35%*,109*,0.15*
O=C(c1ccc2c(c1)N(Cc1ccc(F)cc1)CCS2)N1CCC2(CC1)OCCO2,-0.43,i,i,i,-10,i,i,i,i,.,.
CCOc1c(Cl)cc(CNC(C)C(O)c2ccccc2)cc1OC (centres undefined),0.05,i,i,i,-21,i,.,.,.,.,.
C[n+]1c(-c2ccccc2)c2cc(N)ccc2c2ccc(N)cc21,0.6,i,i,i,-10,i,.,.,.,.,.
COc1cccc(C(=O)C2CCCN(Cc3cccc4c3OCO4)C2)c1 (centres undefined),-2.9,i,i,i,-7,i,i,i,i,.,.
CCCC[N+]1(C)[C@@H]2CC(OC(=O)[C@H](CO)c3ccccc3)C[C@H]1[C@@H]1O[C@@H]12 (some centres undefined),0.69,i,i,i,-4,i,.,.,.,.,.
COc1ccccc1OCCCn1cc(C(=O)C2CC2)c2ccccc21,0.63,-8.8*,i,i,-14,i,.,.,.,111*,i
O=C(Nc1nccs1)c1c(O)c2c(n(Cc3ccco3)c1=O)CCCC2,0.23,i,6*,i,-7,-8.2*,44%*,i,36%*,.,.
O=P(Nc1cccc(F)c1)(Oc1ccccc1F)Oc1ccccc1F,-0.01,-12*,i,i,-34,-11*,48%*,i,31%*,87*,0.13*
CN(C(=O)Cc1ccc(Cl)c(Cl)c1)C(CN1CCCC1)c1cccc(OCC(=O)O)c1 (centres undefined),.,i,.,.,.,.,.,.,.,.,.
